The target of data set [1] is Mitogen-activated protein kinase 9 (Homo sapiens, UniProt P45984, C163S). Nature of the data set: Inhibition of JNK2 C163S mutant by isothermal calorimetry. The method in brief:
(§1)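 Isothermal titration calorimetry at 25 °C. C163S or wild-type JNK2 at 50 μM in 20 mM sodium phosphate pH 7.4 with 5% DMSO and 0.01% Triton X-100. Titrant at 750 μM in the same buffer.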
In general terms: ITC needs no label: the signal is the heat of the interaction.

The nature of data set [2]: Metabolic stability in rat plasma assessed as compound remaining after 60 mins by LC/MS-MS. The data set is classed as ADME, cell-free. To be noted: read-out: Stability. The method in brief: (§2)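 Compound at 1 μM (2.5% final DMSO) incubated in fresh rat plasma at 37 °C. Reactions stopped at 0, 30 and 60 min with two volumes of methanol containing internal standard, then precipitated, centrifuged and analysed by LC-MS. Percent parent remaining relative to 0 min calculated from peak-area ratios to internal standard. Run in duplicate with a plasma-labile positive control.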

The nature of data set [3]: Permeability assessed as drug flux at pH 7.4 by PAMPA assay. The data set is classed as ADME. The method in brief: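 PAMPA: filter impregnated with 1-20% phospholipid in organic solvent over an acceptor plate of aqueous buffer at pH 7.4. Donor added from a 20 μM stock (DMSO <2%). An equilibrium plate was prepared in parallel, and percent flux was calculated from acceptor versus equilibrium concentrations. Reference compounds included.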
(In general: The PAMPA barrier holds no transporters, so it reflects passive diffusion.)

For data set [4], the target named is T1, Mitogen-activated protein kinase 9 (Homo sapiens, UniProt P45984). In words: Displacement of biotin-labeled pep-JIP1from JNK2 by DELFIA assay. In outline:
(§3)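 Added Eu-labelled anti-GST antibody (300 ng/ml; 1.9 nM), compound in DMSO and GST-JNK2 at 10 nM final. Incubated 1 hr at 0 °C, washed 5 times, enhancement solution added, fluorescence read after 10 min (ex 340, em 615 nm). Controls were unlabelled peptide and no-compound blanks.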
Target sequence in this assay (P45984 whole entry): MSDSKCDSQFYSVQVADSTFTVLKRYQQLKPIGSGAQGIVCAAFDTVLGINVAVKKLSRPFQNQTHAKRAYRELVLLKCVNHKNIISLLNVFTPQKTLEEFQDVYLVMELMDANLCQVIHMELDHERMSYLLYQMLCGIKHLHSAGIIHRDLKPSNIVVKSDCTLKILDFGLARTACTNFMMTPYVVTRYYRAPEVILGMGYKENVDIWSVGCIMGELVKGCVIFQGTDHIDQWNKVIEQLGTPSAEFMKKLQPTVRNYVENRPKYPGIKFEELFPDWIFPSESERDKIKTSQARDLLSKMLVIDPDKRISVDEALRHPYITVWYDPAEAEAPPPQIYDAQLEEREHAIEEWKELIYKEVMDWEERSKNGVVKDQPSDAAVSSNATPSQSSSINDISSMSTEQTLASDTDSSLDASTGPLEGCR

In data set [5] the target is T1, Mitogen-activated protein kinase 9. In words: Inhibition of wild-type JNK2 by isothermal calorimetry. The method in brief: as §1
Target sequence in this assay (P45984 whole entry): as above
The nature of data set [6]: Inhibition of JNK-mediated TNF-alpha-stimulated c-Jun phosphorylation by cell-based TR-FRET assay. In outline: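 HeLa cells stably expressing GFP-c-Jun(1-79) plated at 10000/well in Opti-MEM with 1% charcoal/dextran-treated FBS, no phenol red, and left overnight. Pretreated 60 min with compound, then stimulated 30 min with TNF-alpha at 2 ng/ml. Lysed in buffer containing 2 nM terbium anti-phospho-c-Jun (Ser73) antibody and equilibrated 1 h at room temperature. TR-FRET ratio Em520/Em490 read with excitation at 340 nm.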

Data set [7] has as its target T2, Mitogen-activated protein kinase 8 (Homo sapiens, UniProt P45983). In words: Inhibition of JNK1 by TR-FRET assay. In outline:
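LanthaScreen TR-FRET kinase assay. JNK1 at 35 ng/mL, ATF2 substrate at 400 nM and ATP at 0.2 μM in 50 mM HEPES pH 7.5, 10 mM MgCl2, 1 mM EGTA, 0.01% Brij-35, with compound. Reaction ran 1 hr at room temperature, then terbium-labelled antibody plus EDTA were added.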
For orientation: In TR-FRET formats the signal depends on donor and acceptor labels being close together.

In data set [8] the target is T2, Mitogen-activated protein kinase 8. Nature of the data set: Inhibition of JNK1 up to 25 uM by TR-FRET assay. In outline:
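LanthaScreen TR-FRET kinase assay. JNK1 at 35 ng/mL, ATF2 substrate at 400 nM and ATP at 0.2 μM in 50 mM HEPES pH 7.5, 10 mM MgCl2, 1 mM EGTA, 0.01% Brij-35, with compound. Reaction ran 1 hr at room temperature, then terbium-labelled antibody plus EDTA were added. After a further hour, the 520/495 nm emission ratio was read.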

In data set [9] the target is T1, Mitogen-activated protein kinase 9. In words: Displacement of biotin-labeled pep-JIP1from JNK2 at 50 uM by DELFIA assay. The method in brief:
as §3
Target sequence in this assay (P45984 whole entry, looked up): as the sequence (P45984 whole entry) above

A short description of data set [10]: Metabolic stability in rat plasma assessed as compound remaining after 30 mins by LC/MS-MS. To be noted: read-out: Stability. It counts as ADME, cell-free. The method in brief: as §2
The target of data set [11] is Furin (Homo sapiens, UniProt P09958). Nature of the data set: Inhibition of FURIN.
Sequence of Furin (P09958 whole entry): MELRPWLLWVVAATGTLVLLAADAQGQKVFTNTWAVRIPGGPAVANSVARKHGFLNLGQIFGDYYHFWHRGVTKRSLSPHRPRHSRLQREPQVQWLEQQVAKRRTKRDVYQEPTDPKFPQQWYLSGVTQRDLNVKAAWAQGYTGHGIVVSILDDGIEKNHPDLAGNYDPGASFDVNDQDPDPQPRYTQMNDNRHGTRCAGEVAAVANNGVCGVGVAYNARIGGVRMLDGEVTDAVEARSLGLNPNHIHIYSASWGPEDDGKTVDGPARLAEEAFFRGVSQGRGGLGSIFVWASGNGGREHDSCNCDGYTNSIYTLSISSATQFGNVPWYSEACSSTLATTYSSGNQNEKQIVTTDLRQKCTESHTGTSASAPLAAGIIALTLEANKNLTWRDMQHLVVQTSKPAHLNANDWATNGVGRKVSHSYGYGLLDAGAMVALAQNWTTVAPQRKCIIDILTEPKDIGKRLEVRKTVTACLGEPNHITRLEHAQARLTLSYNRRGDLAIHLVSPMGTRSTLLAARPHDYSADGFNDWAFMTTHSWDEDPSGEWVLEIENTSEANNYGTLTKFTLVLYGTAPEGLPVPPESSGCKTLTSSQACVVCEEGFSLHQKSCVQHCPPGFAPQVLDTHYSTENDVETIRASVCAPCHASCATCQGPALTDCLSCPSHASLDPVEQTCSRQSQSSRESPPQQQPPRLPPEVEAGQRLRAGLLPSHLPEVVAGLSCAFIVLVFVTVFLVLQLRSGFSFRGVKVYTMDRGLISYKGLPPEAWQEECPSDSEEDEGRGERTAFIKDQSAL
Data set [12] has as its target RAC-alpha serine/threonine-protein kinase (Homo sapiens, UniProt P31749). In words: Inhibition of AKT.
Data set [13] deals with Mitogen-activated protein kinase 14 (Homo sapiens, UniProt Q16539). In words: Inhibition of p38alpha MAPK.
Sequence of Mitogen-activated protein kinase 14 (Q16539 whole entry): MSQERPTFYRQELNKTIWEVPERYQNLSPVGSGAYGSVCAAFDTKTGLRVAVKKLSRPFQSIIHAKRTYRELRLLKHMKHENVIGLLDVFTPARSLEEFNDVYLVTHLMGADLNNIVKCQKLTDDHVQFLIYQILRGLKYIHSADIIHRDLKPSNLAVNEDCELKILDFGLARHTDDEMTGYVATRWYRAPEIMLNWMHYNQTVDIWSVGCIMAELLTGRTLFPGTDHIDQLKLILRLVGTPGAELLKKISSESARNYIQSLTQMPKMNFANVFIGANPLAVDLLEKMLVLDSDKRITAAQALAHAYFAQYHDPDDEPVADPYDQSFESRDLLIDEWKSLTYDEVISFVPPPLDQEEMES
The target of data set [14] is T3, Lethal factor (Bacillus anthracis, UniProt P15917).
T3 sequence (P15917 whole entry): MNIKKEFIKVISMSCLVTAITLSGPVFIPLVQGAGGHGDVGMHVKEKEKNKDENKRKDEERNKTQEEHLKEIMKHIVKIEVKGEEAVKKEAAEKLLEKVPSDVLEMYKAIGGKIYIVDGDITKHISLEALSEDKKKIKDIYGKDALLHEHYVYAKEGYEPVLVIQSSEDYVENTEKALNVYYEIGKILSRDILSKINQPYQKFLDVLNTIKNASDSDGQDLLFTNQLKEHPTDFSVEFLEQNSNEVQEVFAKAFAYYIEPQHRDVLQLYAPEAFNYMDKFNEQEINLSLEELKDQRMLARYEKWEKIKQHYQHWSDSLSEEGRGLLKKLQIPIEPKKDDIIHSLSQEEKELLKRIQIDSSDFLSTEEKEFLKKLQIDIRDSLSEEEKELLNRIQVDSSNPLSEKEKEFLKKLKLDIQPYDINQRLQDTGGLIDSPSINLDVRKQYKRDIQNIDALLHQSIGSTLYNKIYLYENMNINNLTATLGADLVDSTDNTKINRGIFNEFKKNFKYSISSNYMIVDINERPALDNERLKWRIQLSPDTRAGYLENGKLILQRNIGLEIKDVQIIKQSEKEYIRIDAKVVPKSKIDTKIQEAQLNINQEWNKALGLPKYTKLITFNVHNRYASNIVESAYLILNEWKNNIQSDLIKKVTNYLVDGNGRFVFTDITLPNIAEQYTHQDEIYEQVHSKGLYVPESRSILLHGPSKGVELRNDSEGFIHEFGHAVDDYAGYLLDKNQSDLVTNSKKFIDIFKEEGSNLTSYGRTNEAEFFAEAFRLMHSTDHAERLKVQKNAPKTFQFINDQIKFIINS
Nature of the data set: Inhibition of Bacillus anthracis anthrax lethal factor.

Calls of active or inactive are those of the source. The rule behind the calls is not given here.

T2 sequence (P45983 whole entry): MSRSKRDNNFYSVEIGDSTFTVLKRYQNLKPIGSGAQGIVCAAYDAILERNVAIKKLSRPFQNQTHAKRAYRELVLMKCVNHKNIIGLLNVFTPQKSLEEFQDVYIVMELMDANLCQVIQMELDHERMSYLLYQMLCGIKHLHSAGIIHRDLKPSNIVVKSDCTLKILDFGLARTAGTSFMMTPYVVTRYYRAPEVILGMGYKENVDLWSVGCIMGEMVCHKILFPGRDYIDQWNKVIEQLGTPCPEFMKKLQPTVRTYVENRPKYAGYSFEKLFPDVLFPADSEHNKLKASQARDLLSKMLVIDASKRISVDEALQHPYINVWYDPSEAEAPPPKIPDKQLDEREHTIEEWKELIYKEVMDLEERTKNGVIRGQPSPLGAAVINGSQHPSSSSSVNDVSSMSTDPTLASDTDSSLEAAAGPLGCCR
Sequence of RAC-alpha serine/threonine-protein kinase (P31749 whole entry): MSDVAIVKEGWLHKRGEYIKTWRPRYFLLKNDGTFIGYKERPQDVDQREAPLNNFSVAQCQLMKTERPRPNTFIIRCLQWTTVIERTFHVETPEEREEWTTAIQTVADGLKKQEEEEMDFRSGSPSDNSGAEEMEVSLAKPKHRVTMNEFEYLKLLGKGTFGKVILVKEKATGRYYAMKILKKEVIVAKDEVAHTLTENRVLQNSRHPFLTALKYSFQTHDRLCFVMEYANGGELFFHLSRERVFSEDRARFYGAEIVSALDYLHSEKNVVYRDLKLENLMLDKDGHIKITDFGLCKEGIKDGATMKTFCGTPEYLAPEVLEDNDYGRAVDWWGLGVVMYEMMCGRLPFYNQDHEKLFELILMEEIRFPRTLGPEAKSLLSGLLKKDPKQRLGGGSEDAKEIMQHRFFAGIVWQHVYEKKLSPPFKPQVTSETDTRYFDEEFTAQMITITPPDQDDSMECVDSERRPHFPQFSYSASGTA
Sequence of Mitogen-activated protein kinase 9 (Homo sapiens, UniProt P45984, C163S) (P45984 whole entry C163S): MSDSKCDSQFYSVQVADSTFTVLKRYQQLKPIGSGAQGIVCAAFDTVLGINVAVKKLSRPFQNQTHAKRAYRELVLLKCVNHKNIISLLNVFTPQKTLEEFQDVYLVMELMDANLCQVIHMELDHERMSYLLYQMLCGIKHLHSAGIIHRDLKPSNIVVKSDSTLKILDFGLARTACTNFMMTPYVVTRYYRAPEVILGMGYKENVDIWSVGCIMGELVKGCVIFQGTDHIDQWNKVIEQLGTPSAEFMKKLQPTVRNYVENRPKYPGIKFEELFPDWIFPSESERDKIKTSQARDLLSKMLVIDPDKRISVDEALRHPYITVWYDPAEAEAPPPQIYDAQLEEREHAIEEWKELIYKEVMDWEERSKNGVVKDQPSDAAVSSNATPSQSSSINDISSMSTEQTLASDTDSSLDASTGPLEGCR

`O=[N+]([O-])c1cnc(Sc2nnc(O)n2-c2ccc3c(c2)OCCO3)s1`: the figures for the Kd in data set [1] and in [5] were 51.1 µM and 8.1 µM, respectively. Also, the remaining at 1 h in data set [2] stood at 0%. The permeability in [3] was 5.5%. Besides, the IC50 in [4] stood at 0.5 µM.

On to `COc1ccc(CNc2nnc(Sc3ncc([N+](=O)[O-])s3)s2)cc1`, for which the IC50 in data set [4] was determined as 0.1 µM; in data set [6] it was 21 µM; in data set [7] it was 9.1 µM.

`CCCCNc1nnc(Sc2ncc([N+](=O)[O-])s2)s1`: the inhibition entry in data set [8] was “inactive”. Also, the inhibition in [9] was determined as 20%.

On to `CC(C)(C)Nc1nnc(Sc2ncc([N+](=O)[O-])s2)s1`, for which the inhibition entry in data set [8] was “inactive”. Moreover, the inhibition in data set [9] is 20%.

For `O=[N+]([O-])c1cnc(Sc2nnc(NCc3ccccc3)s2)s1`, in data set [8], the inhibition entry is “inactive”. In addition, in data set [9], the inhibition amounted to 20%.

For `CCNc1nnc(Sc2ncc([N+](=O)[O-])s2)s1`, the IC50 came out at 10 µM in data set [4] and 100 µM in data set [7].

Turning to `COc1ccc(CCNc2nnc(Sc3ncc([N+](=O)[O-])s3)s2)cc1OC`, the remaining at 0.5 h in [10] was determined as 6.05%. Besides, the IC50 is above 50 µM in [11]; above 100 µM in [12]; 0.1 µM in data set [4]; above 100 µM in [13]; above 100 µM in data set [14]; 5.7 µM in data set [7]. Besides, the affinity in data set [1], expressed as Kd, was 1.9 µM. For the same molecule, the remaining at 1 h in data set [2] stood at 68%. Further, the permeability in [3] is listed as 76.3%.

As to `COCCNc1nnc(Sc2ncc([N+](=O)[O-])s2)s1`, the remaining at 0.5 h in data set [10] was determined as 79.7%. Also, the IC50 was above 50 µM in data set [11]; above 100 µM in data set [12]; 0.16 µM in data set [4]; 8 µM in data set [6]; above 100 µM in [13]; above 100 µM in data set [14]. This molecule also yielded a half-maximal inhibitory concentration (IC50) in data set [7] of 4.8 µM. Besides, the Kd stood at 4.2 µM in data set [1] and 2.8 µM in [5]. Also, in [2], the remaining at 1 h amounted to 35%. In [3], the permeability was 49.8%.

As to `O=[N+]([O-])c1cnc(Sc2nnc(NCC3CCCO3)s2)s1` (stereo not given), the IC50 in [4] was determined as 0.47 µM; in data set [7], 10 µM.

Turning to `CCC(C)Nc1nnc(Sc2ncc([N+](=O)[O-])s2)s1` (stereo not given), the remaining at 0.5 h in data set [10] was 90%. In addition, the IC50 in [11] was above 50 µM; in data set [12], above 100 µM; in data set [4], 0.14 µM; in [6] it was 20 µM; in [13], above 100 µM; in [14] it was above 100 µM. Besides, the midpoint of inhibition in [7], the IC50, lay at 3 µM. Further, the permeability in data set [3] is 7.9%.

As to `CCCNc1nnc(Sc2ncc([N+](=O)[O-])s2)s1`, in [10], the remaining at 0.5 h amounted to 48.1%. For the same molecule, the IC50 was above 50 µM in data set [11]; above 100 µM in data set [12]; 0.29 µM in [4]; above 100 µM in data set [13]; above 100 µM in data set [14]; 6.7 µM in data set [7]. Further, the Kd came to 7.2 µM in [1] and 9.4 µM in data set [5]. The remaining at 1 h in [2] amounted to 42%. The permeability in data set [3] amounted to 30%.

In general, Kd refers to the free concentration of one partner at which half of the binding sites on the other are occupied at equilibrium, for simple one-to-one binding. A word on the IC50: it is the concentration needed to halve the response being measured. A word on the inhibition: it is the change of the read-out against control, counted positive when it falls.

These data come from ChEMBL document CHEMBL1159095, “Synthesis and optimization of thiadiazole derivatives as a novel class of substrate competitive c-Jun N-terminal kinase inhibitors” (Bioorg Med Chem, 2010).
